Data set [1] relates to SET-2. The data set is described as follows: Inhibition of STAT3 phosphorylation in human SET2 cells xenografted in SCID mouse assessed as tumor growth inhibition at 50 mg/kg, po as single dose measured up to 12 hrs post treatment. Also on record: dose 50 mg/kg. The class given is functional, organism-based. The procedure, abridged:
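SET-2 s.c. xenografts in irradiated female SCID mice were given one oral dose. Tumours were collected at several post-treatment times, 3 animals per time. Tumour lysates were western blotted for P-STAT5 and P-STAT3, with GAPDH as loading control.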

In data set [2] the target is T1, Serine/threonine-protein kinase TAO1 (Homo sapiens) (UniProt Q7L7X3).
T1 sequence (whole entry): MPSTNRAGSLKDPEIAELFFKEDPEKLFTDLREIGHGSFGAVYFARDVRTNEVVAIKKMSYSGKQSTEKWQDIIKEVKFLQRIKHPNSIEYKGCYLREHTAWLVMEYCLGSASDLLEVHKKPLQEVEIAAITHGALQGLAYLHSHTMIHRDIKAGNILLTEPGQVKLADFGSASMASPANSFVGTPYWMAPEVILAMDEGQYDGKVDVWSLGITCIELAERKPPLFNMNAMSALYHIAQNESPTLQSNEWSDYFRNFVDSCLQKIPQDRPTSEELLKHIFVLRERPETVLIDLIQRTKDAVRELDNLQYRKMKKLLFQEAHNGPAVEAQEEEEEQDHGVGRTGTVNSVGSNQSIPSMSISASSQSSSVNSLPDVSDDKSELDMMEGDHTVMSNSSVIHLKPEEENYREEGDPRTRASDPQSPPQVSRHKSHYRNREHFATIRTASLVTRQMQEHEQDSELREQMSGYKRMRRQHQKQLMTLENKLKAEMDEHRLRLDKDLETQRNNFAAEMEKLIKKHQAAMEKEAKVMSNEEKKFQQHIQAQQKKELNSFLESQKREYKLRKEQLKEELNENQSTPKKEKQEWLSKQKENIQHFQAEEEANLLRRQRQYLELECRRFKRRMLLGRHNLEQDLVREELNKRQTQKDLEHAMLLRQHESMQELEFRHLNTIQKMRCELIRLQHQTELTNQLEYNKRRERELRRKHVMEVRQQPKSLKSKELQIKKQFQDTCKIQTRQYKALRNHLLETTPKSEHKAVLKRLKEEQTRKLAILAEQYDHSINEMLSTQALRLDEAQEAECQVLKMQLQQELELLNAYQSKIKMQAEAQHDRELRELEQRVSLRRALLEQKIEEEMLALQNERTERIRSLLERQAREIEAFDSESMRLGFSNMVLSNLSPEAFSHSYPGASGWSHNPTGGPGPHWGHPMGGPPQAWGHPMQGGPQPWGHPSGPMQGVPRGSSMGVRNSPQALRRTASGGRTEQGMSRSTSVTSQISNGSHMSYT
The data set is described as follows: Inhibition of human TAOK1 at 0.1 uM. The procedure, abridged:
(§1)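 KINOMEscan active-site-directed competition binding panel of 442 human kinases, compound tested at 0.1 µM. Primary screen results expressed as % Ctrl, where lower values mean stronger binding.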

A short description of data set [3]: Half life in Balb nu/nu mouse at 10 mg/kg, iv. The class given is ADME, organism-based. Also noted: dose 10 mg/kg, route intravenous. The settings on record: in vivo. The method, boiled down: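 Overnight-fasted male Nu/Nu mice, single intravenous dose in 10% Tween 80 in 5% dextrose, three mice. Saphenous vein blood taken at predose, 0.083, 0.5, 1, 6 and 24 h. Plasma obtained by centrifugation at 10,000g, 3 min, 4 °C, stored at -80 °C, then analysed by LC/MS/MS.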

Data set [4] deals with Dual specificity protein kinase CLK1 (Homo sapiens) (UniProt P49759). The data set is described as follows: Inhibition of human CLK1 at 0.1 uM. The procedure, abridged:
as §1

We go through 1 compound from ChEMBL document CHEMBL3352511, “Pyrrole-3-carboxamides as potent and selective JAK2 inhibitors” (Bioorg Med Chem, 2014).

Calls of active or inactive are those of the source. No cut-off for these calls is given here.

Sequence of Dual specificity protein kinase CLK1 (Homo sapiens) (P49759 whole entry, looked up): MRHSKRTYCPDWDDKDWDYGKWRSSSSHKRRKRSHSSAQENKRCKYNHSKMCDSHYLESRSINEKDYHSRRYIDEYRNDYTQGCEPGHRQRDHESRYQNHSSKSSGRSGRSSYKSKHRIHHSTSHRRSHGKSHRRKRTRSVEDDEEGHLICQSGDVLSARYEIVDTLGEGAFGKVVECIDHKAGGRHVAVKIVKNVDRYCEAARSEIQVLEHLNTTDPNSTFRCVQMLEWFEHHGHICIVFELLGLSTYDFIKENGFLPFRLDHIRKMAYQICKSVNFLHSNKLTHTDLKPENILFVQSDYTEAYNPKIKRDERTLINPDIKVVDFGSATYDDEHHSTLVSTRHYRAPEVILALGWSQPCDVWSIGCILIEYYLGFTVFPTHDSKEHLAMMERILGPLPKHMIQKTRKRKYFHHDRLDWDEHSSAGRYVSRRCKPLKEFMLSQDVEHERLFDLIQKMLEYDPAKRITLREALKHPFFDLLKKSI

Turning to `NC(=O)c1cc(-c2ccnc(N)n2)[nH]c1-c1cc(C(F)(F)F)ccc1Cl`, the inhibition entry in data set [1] is “Active”. The inhibition in data set [2] and in data set [4] was 1% each time. Also, the half-life in data set [3] is 1.1 h.
